Data set [1] in a line: Regional brain distribution in rat hypothalamus was determined after 120 min of intravenous administration of the compound; [125I]- is used as radioactive isotope. Format: ADME, tissue-based. The settings on record: in vivo, 2 h. The method, boiled down: (§1)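 Rats, three per group, injected with 10 μCi tracer in 0.2 mL saline via the femoral vein under ether anesthesia and killed by cardiac excision at the stated time. Cortex (frontal plus occipital), striatum, hippocampus, cerebellum and hypothalamus were dissected, weighed and gamma-counted. Values are % dose/g, calculated by comparison with counts of a 100-fold diluted aliquot of the injected dose.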

Data set [2] in a line: Biodistribution in rat muscle was determined after 11 hours of intravenous administration of the compound; [125I]- is used as radioactive isotope. Type of data set: ADME, organism-based, Muscle tissue. Particulars: in vivo. In outline:
(§2)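 Rats, three per group, under ether anaesthesia, received 10 μCi of [¹²⁵I]-labelled tracer in 0.2 mL saline into the femoral vein. They were killed by cardiac excision under ether at each time point. Organs were removed, weighed and counted. Percent dose per organ was calculated against counts of a 1% aliquot of the injected dose (100-fold diluted) counted at the same time.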

Data set [3] in a line: Distribution ratio in cortex and cerebellum was determined after 60 min of intravenous administration of the compound; [125I]- is used as radioactive isotope. Format: ADME, tissue-based. Particulars: rat, 1 h. In outline:
(§3)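 After femoral-vein injection of 10 μCi [¹²⁵I] tracer in 0.2 mL saline under ether anaesthesia (three rats per group), brain regions were dissected, weighed and counted: cortex (frontal plus occipital), hippocampus, hypothalamus and cerebellum. %dose/g was calculated against a diluted injected-dose standard. Ratio = (region − cerebellum)/cerebellum on a %dose/g basis, with cerebellum as the background region.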

Data set [4] in a line: Biodistribution in rat skin was determined after 2 min of intravenous administration of the compound; [125I]- is used as radioactive isotope. Type of data set: ADME, organism-based, Zone of skin. Particulars: in vivo. In outline:
as §2

A short description of data set [5]: Biodistribution in rat thyroid was determined after 11 hours of intravenous administration of the compound; [125I]- is used as radioactive isotope. Particulars: in vivo. Format: ADME, organism-based, Thyroid gland. In outline: as §2
Data set [6] can be described thus: Biodistribution in rat thyroid was determined after 30 min of intravenous administration of the compound; [125I]- is used as radioactive isotope. Type of data set: ADME, organism-based, Thyroid gland. The settings on record: in vivo, 0.5 h. The method, boiled down:
as §2

Data set [7] can be described thus: Biodistribution in rat brain was determined after 11 hours of intravenous administration of the compound; [125I]- is used as radioactive isotope. Format: ADME, organism-based. Particulars: in vivo. In outline: (§4)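 Rats under ether anesthesia, three per group, received 10 μCi tracer in 0.2 mL saline into the femoral vein. They were killed by cardiac excision under ether at each time point. Organs were removed, weighed and counted. Percent dose per organ was calculated against a 1%-of-injected-dose standard counted at the same time.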

Data set [8] in a line: Biodistribution in rat lung was determined after 240 min of intravenous administration of the compound; [125I]- is used as radioactive isotope. Type of data set: ADME, organism-based. The settings on record: in vivo, 4 h. In outline: as §4
Data set [9] is described as follows: Biodistribution in rat muscle was determined after 24 hours of intravenous administration of the compound; [125I]- is used as radioactive isotope. The settings on record: in vivo. Format: ADME, organism-based, Muscle tissue. The method, boiled down: as §2
The nature of data set [10]: Biodistribution in rat blood was determined after 30 min of intravenous administration of the compound; [125I]- is used as radioactive isotope. The settings on record: in vivo, 0.5 h. Type of data set: ADME, organism-based. In outline:
as §4

Data set [11] is described as follows: Distribution ratio in cortex and cerebellum was determined after 11 hrs of intravenous administration of the compound; [125I]- is used as radioactive isotope. Type of data set: ADME, tissue-based. The settings on record: rat. The method, boiled down:
as §3

The nature of data set [12]: Biodistribution in rat skin was determined after 60 min of intravenous administration of the compound; [125I]- is used as radioactive isotope. Format: ADME, organism-based, Zone of skin. Particulars: in vivo, 1 h. The method, boiled down:
as §2

Data set [13] can be described thus: Distribution ratio in striatum and cerebellum was determined after 120 min of intravenous administration of the compound; [125I]- is used as radioactive isotope. Particulars: rat, 2 h. Format: ADME, tissue-based. In outline:
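Rats, three per group, given 10 μCi tracer in 0.2 mL saline into the femoral vein under ether anesthesia, then killed by cardiac excision at the stated time. Brain regions were dissected, weighed and counted. Percent dose/g was calculated against a 1% diluted aliquot of the injected dose. The ratio is (region − cerebellum)/cerebellum on a % dose/g basis, with cerebellum as background.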

The nature of data set [14]: Biodistribution in rat liver was determined after 60 min of intravenous administration of the compound; [125I]- is used as radioactive isotope. Particulars: in vivo, 1 h. Type of data set: ADME, organism-based. In outline: as §4
The nature of data set [15]: Distribution ratio in hippocampus and cerebellum was determined after 240 min of intravenous administration of the compound; [125I]- is used as radioactive isotope. The settings on record: rat, 4 h. Type of data set: ADME, tissue-based. In outline: as §3
The nature of data set [16]: Biodistribution in rat thyroid was determined after 2 min of intravenous administration of the compound; [125I]- is used as radioactive isotope. Type of data set: ADME, organism-based, Thyroid gland. The settings on record: in vivo. The method, boiled down: as §2
A short description of data set [17]: Regional brain distribution in rat striatum was determined after 11 hours of intravenous administration of the compound; [125I]- is used as radioactive isotope. Format: ADME, tissue-based. The settings on record: in vivo. The method, boiled down:
as §1

Data set [18] is described as follows: Biodistribution in rat blood was determined after 2 min of intravenous administration of the compound; [125I]- is used as radioactive isotope. Type of data set: ADME, organism-based. Particulars: in vivo. In outline:
as §4

The nature of data set [19]: Biodistribution in rat lung was determined after 30 min of intravenous administration of the compound; [125I]- is used as radioactive isotope. Type of data set: ADME, organism-based. Particulars: in vivo, 0.5 h. In outline: as §4

The structures appear in SMILES notation.

These results are taken from ChEMBL document CHEMBL1137220, “2-(2-(dimethylaminomethyl)phenoxy)-5-iodophenylamine: an improved serotonin transporter imaging agent” (J Med Chem, 2004).

Consider `CN(C)Cc1ccccc1Oc1ccc(I)cc1N`, for which the Dose/g in [1] amounted to 0.92%; in data set [3] it was 1.35%; in data set [11], 0%; in [13], 2.53%; in data set [15] it was 2.47%; in data set [17], 0.01%. The Dose in [2] amounted to 4.01%; in data set [4] it was 4.45%; in data set [5], 5.15%; in data set [6] it was 0.15%; in data set [7], 0.02%; in [8], 0.37%. Further, the Dose in [9] came to 1.13%; in data set [10] it was 4.56%; in data set [12], 13.9%; in data set [14], 5.79%; in data set [16], 0.1%; in data set [18], 5.75%. Also, the Dose in [19] worked out at 3.56%.
